Laboratory results from ChEMBL document CHEMBL1795268, “Synthesis and antimicrobial activity of some novel dicationic sulphonophanes” (2011).
Converted amounts (≈) assume the structure as drawn. The source made the active and inactive calls. The calls are words filed in the database; no cut-off is given here.

Key:
Proteus vulgaris = experiment: Antimicrobial activity against Proteus vulgaris after 24 hrs by agar well diffusion assay; type: functional
Procedure, shortened: (§1)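 Bacterial isolates from a university culture collection were grown in Mueller-Hinton broth for 8 h at 37 °C, then swabbed onto nutrient agar plates. Test solutions went into wells cut in the agar, with commercial antibiotics as positive reference. Plates were incubated at 37 °C for 24 h, and the MIC was read from the zones of inhibition.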

Escherichia coli = experiment: Antimicrobial activity against Escherichia coli after 24 hrs by agar well diffusion assay; type: functional; procedure, shortened: as §1
Vibrio cholerae = experiment: Antimicrobial activity against Vibrio cholerae after 24 hrs by agar well diffusion assay; type: functional
Bacillus subtilis = experiment: Antimicrobial activity against Bacillus subtilis after 24 hrs by agar well diffusion assay; type: functional; procedure, shortened: as §1
Staphylococcus aureus = experiment: Antimicrobial activity against Staphylococcus aureus after 24 hrs by agar well diffusion assay; type: functional; procedure, shortened: as §1
[1] = target: Gyrase B (Escherichia coli) (UniProt Q6S6F1); experiment: Inhibition of Escherichia coli DNA gyrase B
Candida albicans = experiment: Antifungal activity against Candida albicans after 48 hrs by agar well diffusion assay; type: functional
Procedure, shortened: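 C. albicans, kept on Sabouraud's dextrose agar, was grown in Sabouraud's dextrose broth at 37 °C for 8 h to make the inoculum for agar well diffusion. The MIC was recorded.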

Compound | MIC (Proteus vulgaris) [µg/mL] | MIC (Escherichia coli) [µg/mL] | MIC (Vibrio cholerae) [µg/mL] | MIC (Bacillus subtilis) [µg/mL] | MIC (Staphylococcus aureus) [µg/mL] | inhibition [1] | MIC (Candida albicans) [µg/mL]
O=C1c2ccc(cc2)C[n+]2ccn(c2)Cc2ccc(cc2)S(=O)(=O)c2ccc(cc2)Cn2cc[n+](c2)Cc2ccc1cc2.[Br-].[Br-] | 30 | 25 | 5 | 15 | 15 | Active | 5
O=C(O)c1cn(C2CC2)c2cc(N3CCNCC3)c(F)cc2c1=O [CIPROFLOXACIN] | 10 (≈ 30.2 µM) | 5 (≈ 15.1 µM) | 10 (≈ 30.2 µM) | 5 (≈ 15.1 µM) | 5 (≈ 15.1 µM) |  | 
O=C1c2ccc(cc2)C[n+]2ccn(c2)Cc2ccc(cc2)S(=O)(=O)c2ccc(cc2)Cn2cc[n+](c2)Cc2ccc(cc2)C(=O)c2cccc1c2.[Br-].[Br-] | 25 | 30 | 30 | 35 | 40 |  | 15
Clc1ccccc1C(c1ccccc1)(c1ccccc1)n1ccnc1 [CLOTRIMAZOLE] |  |  |  |  |  |  | 5 (≈ 14.5 µM)
O=S1(=O)c2ccc(cc2)Cn2cc[n+](c2)Cc2cccc(c2)C[n+]2ccn(c2)Cc2ccc1cc2.[Br-].[Br-] | 40 | 55 | 35 | 20 | 30 |  | 40
O=S1(=O)c2ccc(cc2)Cn2cc[n+](c2)Cc2ccc(cc2)-c2cccc(c2)-c2ccc(cc2)C[n+]2ccn(c2)Cc2ccc1cc2.[Br-].[Br-] | 20 | 25 | 25 | 15 | 30 |  | 5
O=S1(=O)c2ccc(cc2)Cn2cc[n+](c2)Cc2ccccc2C[n+]2ccn(c2)Cc2ccc1cc2.[Br-].[Br-] | 60 | 30 | 35 | 40 | 40 |  | 20
O=S1(=O)c2ccc(cc2)Cn2cc[n+](c2)Cc2ccc(cc2)S(=O)(=O)c2ccc(cc2)C[n+]2ccn(c2)Cc2ccc1cc2.[Br-].[Br-] | 15 | 15 | 10 | 10 | 5 | Active | 5
O=S1(=O)c2ccc(cc2)Cn2cc[n+](c2)Cc2ccc(cc2)C[n+]2ccn(c2)Cc2ccc1cc2.[Br-].[Br-] | 40 | 60 | 70 | 30 | 25 |  | 25
COc1cc2c(OC)cc1C[n+]1ccn(c1)Cc1ccc(cc1)S(=O)(=O)c1ccc(cc1)Cn1cc[n+](c1)C2.[Br-].[Br-] | 30 | 30 | 40 | 15 | 10 |  | 10
